{"source": "paper PMC12618661", "about": "(NPJ Science of Food, 2025)", "key": {"[1]": {"conditions": "vs sucrose; stated without own test, ref not given; cited from earlier work"}, "[2]": {"experiment": "Static in vitro digestion simulation", "type": "in vitro ADME, human", "conditions": "oral, gastric and intestinal phases, 37 °C", "method_in_brief": "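Static digestion of 50 mg test compound ran at 37 °C with stirring. Oral phase: saliva pH 7.0 (1.5 mM CaCl₂, 75 U/mL amylase), sampled at 5 min. Samples were heat-stopped (100 °C, 5 min), centrifuged and filtered, and glucose was measured by kit.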"}, "[3]": {"experiment": "Water solubility evaluation", "type": "physicochemical", "conditions": "deionized water", "method_in_brief": "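Compound was added to deionized water to supersaturation and stirred for 24 h at 25 °C. The mixture was centrifuged at 8000 × g, 25 °C, for 20 min. The supernatant was freeze-dried and the residue weighed.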"}, "[4]": {"system": "mammalian mucosal α-glucosidase (rat intestinal acetone powder, RIAP)", "experiment": "Glucose generation rate", "type": "in vitro ADME", "conditions": "5 mg/mL substrate, RIAP-derived α-glucosidase, 2 h", "method_in_brief": "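Rat intestinal acetone powder (0.5 g) was extracted in 10 mL 100 mM sodium phosphate (pH 6.2) at 4 °C for 24 h and centrifuged. The supernatant was freeze-dried and re-dissolved in 10 mL of the same buffer as α-glucosidase. Test compound at 5 mg/mL was incubated with the enzyme. Aliquots were taken at 0, 10, 20, 30, 60 and 120 min, heat-inactivated for 10 min, and glucose was measured with a glucose assay kit.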"}, "HFD-fed C57BL/6 N mice [5]": {"system": "HFD-fed C57BL/6 N mice", "experiment": "HFD-induced obesity in mice: body weight, intake, tissue weight, histology", "type": "in vivo, mouse", "conditions": "0.2 g/L in drinking water, 16 weeks", "method_in_brief": "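Eight-week-old C57BL/6N mice were kept on a 60% kcal-fat HFD for 16 weeks with test compound at 0.2 g/L in drinking water ad libitum, or plain water. Estimated intake was about 0.675 mg/mouse/day. Body weight was taken weekly and food/water every other day (n = 10). Median-weight mice gave formalin-fixed paraffin sections (gWAT 7 μm, liver 5 μm), H&E stained (n = 5). Adipocyte size came from about 3,000 cells, four images per mouse. Data are mean ± SEM.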"}, "[6]": {"experiment": "Thermogravimetric analysis", "type": "physicochemical", "conditions": "TGA"}, "HFD-fed C57BL/6 N mice [7]": {"system": "HFD-fed C57BL/6 N mice", "experiment": "Immunoblot of tissue lysates from HFD-fed mice", "type": "in vivo, mouse", "conditions": "0.2 g/L in drinking water, 16 weeks", "method_in_brief": "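Mice were on a 16-week 60% kcal-fat HFD with test compound at 0.2 g/L in drinking water or plain water. Liver, gWAT and BAT lysates came from median-body-weight mice. Equal protein was run on SDS-PAGE, transferred to nitrocellulose and blocked in 5% skim milk. Primary antibodies (ACC, FAS, UCP1, p-PLIN, HSP90) ran overnight at 4 °C, then secondary 2–3 h at room temperature. Detection was by ECL with band densitometry, n = 4 per group.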"}, "[8]": {"conditions": "TGA; cited from earlier work"}, "[9]": {"experiment": "pH stability in Britton–Robinson buffer", "type": "physicochemical", "method_in_brief": "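Compound was dissolved at 0.05% (w/v) in Britton–Robinson buffer over pH 1.4–10. The amount remaining was quantified by HPLC.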"}, "rats": {"system": "rats", "conditions": "cited from earlier work"}, "[10]": {"experiment": "Storage stability in aqueous solution", "type": "physicochemical", "conditions": "1 month, 25 °C", "method_in_brief": "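Aqueous solutions of 1–2% (w/v) were held at 25 °C for up to 1 month. Compound remaining in the supernatant at 0, 7, 15 and 30 days was quantified by HPLC.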"}, "HFD-fed C57BL/6 N mice [11]": {"system": "HFD-fed C57BL/6 N mice", "experiment": "Serum analysis of HFD-fed mice", "type": "in vivo, mouse", "conditions": "0.2 g/L in drinking water, 16 weeks", "method_in_brief": "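After 16 weeks of 60% kcal-fat HFD with test compound at 0.2 g/L in drinking water or plain water, mice were euthanised with CO2. Blood was taken by cardiac puncture. An automated chemistry analyser measured serum cholesterol, TG, ALT, AST and glucose (n = 5 per group). Data are mean ± SEM with one-way ANOVA and Dunnett's or Tukey's test.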"}}}
{"compound": "C=C1C[C@@]23CC[C@H]4[C@@](C)(CCC[C@@]4(C)C(=O)O[C@@H]4O[C@H](CO)[C@@H](O)[C@H](O)[C@H]4O)[C@@H]2CC[C@]1(O[C@@H]1O[C@H](CO)[C@@H](O)[C@H](O)[C@H]1O[C@@H]1O[C@H](CO)[C@@H](O)[C@H](O)[C@H]1O)C3", "note": "[ST, stevioside]", "values": [{"measurement": "Sweetness relative to sucrose", "setting": "[1]", "result": 250, "unit": "times"}, {"measurement": "Hydrolysis in in vitro simulated digestion", "setting": "[2]", "result": 2, "unit": "%"}, {"measurement": "solubility at 24 h", "setting": "[3]", "result": "11 ± 3.11", "unit": "mg/mL"}, {"measurement": "Glucose released", "setting": "[4]", "result": "almost no glucose release"}]}
{"compound": "rebaudioside A [Reb A]", "values": [{"measurement": "Crown-like structure (CLS) in gWAT, inflammatory indicator", "setting": "HFD-fed C57BL/6 N mice [5]", "result": "significantly increased"}, {"measurement": "Number of large adipocytes in gWAT", "setting": "HFD-fed C57BL/6 N mice [5]", "result": "remained unchanged"}, {"measurement": "Water intake and food consumption", "setting": "HFD-fed C57BL/6 N mice [5]", "result": "comparable across the groups"}, {"measurement": "gWAT weight", "setting": "HFD-fed C57BL/6 N mice [5]", "result": "did not increase"}, {"measurement": "Body weight", "setting": "HFD-fed C57BL/6 N mice [5]; vs control", "result": "no effect"}, {"measurement": "Temperature at which second-stage mass loss commenced", "setting": "[6]", "result": "280–290 °C"}, {"measurement": "Initial mass retained at 597 °C", "setting": "[6]; 597 °C", "result": "9.92 ± 0.45", "unit": "%"}, {"measurement": "Initial mass retained, second-stage mass loss", "setting": "[6]; stage commencing at approximately 280–290 °C", "result": "19.89 ± 1.67", "unit": "%"}, {"measurement": "ACC protein expression in liver", "setting": "HFD-fed C57BL/6 N mice [7]", "result": "increased"}, {"measurement": "p-PLIN protein level in gWAT", "setting": "HFD-fed C57BL/6 N mice [7]; vs control", "result": "substantially decreased"}, {"measurement": "Sweetness relative to sucrose", "setting": "[1]", "result": 250, "unit": "times"}, {"measurement": "Hydrolysis in in vitro simulated digestion", "setting": "[2]", "result": 2, "unit": "%"}, {"measurement": "Second-stage mass loss temperature previously reported", "setting": "[8]", "result": 284.71, "unit": "°C"}, {"measurement": "Initial concentration retained at pH 1.4", "setting": "[9]; pH 1.4, 0.05% (w/v) in Britton–Robinson buffer", "result": "25.26 ± 3.19", "unit": "%"}, {"measurement": "Initial concentration retained at pH 2", "setting": "[9]; pH 2, 0.05% (w/v) in Britton–Robinson buffer", "result": "82.67 ± 2.39", "unit": "%"}, {"measurement": "Initial concentration retained at pH 10", "setting": "[9]; pH 10, 0.05% (w/v) in Britton–Robinson buffer", "result": "84.56 ± 1.68", "unit": "%"}, {"measurement": "Water solubility", "setting": "[3]; stirred 24 h at 25 °C", "result": "5.10 ± 2.93", "unit": "mg/mL"}, {"measurement": "No-observed-adverse-effect level (NOAEL)", "setting": "rats", "result": 4100, "unit": "mg/kg/day"}, {"measurement": "Initial concentration remaining after storage, 1% (w/v) aqueous solution", "setting": "[10]; 1% (w/v)", "result": "52.61 ± 1.69", "unit": "%"}, {"measurement": "Initial concentration remaining after storage, 2% (w/v) aqueous solution", "setting": "[10]; 2% (w/v)", "result": "32.14 ± 3.78", "unit": "%"}, {"measurement": "Glucose released", "setting": "[4]", "result": "almost no glucose release"}, {"measurement": "Serum TG", "setting": "HFD-fed C57BL/6 N mice [11]", "result": "remained unchanged"}, {"measurement": "Serum cholesterol", "setting": "HFD-fed C57BL/6 N mice [11]", "result": "remained unchanged"}]}
